Results published in article PMC9165018 (Journal of medicinal chemistry, 2022).
“And” between values parts separate entries of the source, which are not always exact repeats. Equal values may be shown once. “Also recorded” adds a separate entry of the source. Read-outs that look alike come from different tables or passages of the source. One block for each molecule: values may come before it.

Legend:
[1] = Microsomal stability test, human liver microsome; assay type: in vitro ADME; conditions: human liver microsomes
Summary of the method: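 Human liver microsomes (10 µL at 20 mg/mL) were combined with 330 µL 0.1 M phosphate buffer (3.3 mM MgCl2) and 40 µL of 10 µM test compound, with NADPH in the same buffer. Verapamil was the positive control.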

[2] = Microsomal stability test, mouse liver microsome; assay type: in vitro ADME; conditions: MLM and HLM t1/2, vs compound 1
MIA PaCa-2 cells [3] = experiment: 7-day MTT growth inhibition assay, MIA PaCa-2; assay type: cell-based; conditions: for IC50: Homo sapiens, MIA PaCa-2, 168 h; for activity (cytotoxicity in pancreatic cancer cells): 7-day MTT assay
Summary of the method: (§1)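 Cells were seeded in glucose-containing medium (MIA PaCa-2 200 cells/well; BxPC-3 300 cells/well), incubated overnight at 37 °C, 5% CO2, then exposed to test compound or DMSO for 7 days. MTT (3 mg/mL solution) was added for 4 h, formazan dissolved in DMSO, and A570 read. Inhibition = [1 − (At−Ab)/(Ac−Ab)] × 100. IC50 came from nonlinear regression; at least three independent runs.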

MIA PaCa-2 cells [4] = experiment: 3-day MTT assay in glucose- or galactose-containing medium; assay type: cell-based
Summary of the method: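 MIA PaCa-2 cells were treated with test compound for 3 days in glucose-containing medium. MTT (3 mg/mL solution) was added for 4 h at 37 °C. Supernatant was removed, formazan was dissolved in DMSO, and absorbance was read at 570 nm. IC50 came from nonlinear regression of log concentration–response curves. Experiments were run at least three times.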

OXPHOS Complex I = experiment: NAD+/NADH ratio; assay type: cell-based; conditions: MIA PaCa-2 cells, NAD/NADH-Glo Assay, 2 days treatment
Summary of the method: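 MIA PaCa-2 cells (5 × 10^3/well) were treated the next day for 48 h with test compound in RPMI 1640 + 10% FBS. Cells were PBS-washed and lysed in bicarbonate base buffer with 1% DTAB. For NAD+, lysate was acid-treated (0.4 N HCl); for NADH, lysate was heated directly; both at 60 °C for 15 min, then neutralised with Trizma. After 30 min with Glo detection reagent, luminescence was read. IC50 of the NAD+/NADH ratio came from nonlinear regression.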

BxPC-3 cells = experiment: 7-day MTT growth inhibition assay, BxPC-3; assay type: cell-based; conditions: Homo sapiens, BXPC-3, 168 h, read-out: IC50 in BxPC-3 cells
Summary of the method: as §1

[5] = Pharmacokinetics in CD-1 mice; assay type: in vivo; conditions: plasma
Summary of the method: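 CD-1 mice received test compound at 2 mg/kg i.v. or 10 mg/kg p.o., and plasma concentration–time profiles were measured. Parameters came from non-compartmental analysis: AUC(0-tldc) to last detectable concentration and AUC(0-inf) extrapolated to infinity. Terminal half-life used ≥3 terminal-phase points. Bioavailability = (AUCpo × Dose_iv)/(AUCiv × Dose_po) × 100%.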

Pan02 cells = experiment: Pan02 syngeneic pancreatic cancer model efficacy study; assay type: in vivo; conditions: for tumor growth inhibition: Pan02 syngeneic model
Summary of the method: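 Female C57BL/6 mice, 6-10 weeks old, received 5×10^6 Pan02 cells s.c. in the right flank and were randomized (n = 5/group) at ~100 mm3. Dosing was daily for 28 days in 10% DMSO/50% PG/40% saline, or 10% DMSO/60% PG/30% saline for the 15 mg/kg dose. Tumours were measured by caliper twice weekly, V = (length × width²)/2. Body weight was recorded before dosing, then twice weekly.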

[6] = read-out: IC50 in MIA PaCa-2 cells

HLM t1/2 (human liver microsome half life) [1]: 36 s
SMILES: CCOC(=O)[C@@H]1CCCN(S(=O)(=O)c2ccc(S(=O)(=O)N(CC)CC)cc2)C1 [Compound 1]

improvement of microsomal stability over compound 1 [2]: more than 30 fold
SMILES: CCN(CC)S(=O)(=O)c1ccc(S(=O)(=O)N2CCC[C@@H](C(=O)NC3COC3)C2)cc1 [Compound 2]

SMILES: CCN(CC)S(=O)(=O)c1ccc(S(=O)(=O)N2CCC[C@@H](C(=O)N3CCC(OC)CC3)C2)cc1 [Compound 12, (R)-N,N-Diethyl-4-((3-(4-methoxypiperidine-1-carbonyl)piperidin-1-yl)sulfonyl)benzenesulfonamide]
improvement in MIA PaCa-2 cell growth inhibition (MIA PaCa-2 cells [3]; vs compound 11): 2 fold | activity in glucose-containing medium (MIA PaCa-2 cells [4]): inactive

SMILES: CCN(CC)S(=O)(=O)c1ccc(S(=O)(=O)N2CCC[C@@H](C(=O)N3CCC(F)(F)CC3)C2)cc1 [Compound 16, (R)-4-((3-(4,4-Difluoropiperidine-1-carbonyl)piperidin-1-yl)sulfonyl)-N,N-diethylbenzenesulfonamide]
NAD+/NADH ratio (IC50, nM) Glucose medium (OXPHOS Complex I): 23 ± 18.1 nM

IC50 (MIA PaCa-2 cells [3]; read-out: MIA PaCa-2 IC50): 118 ± 44 nM
SMILES: CN(C)S(=O)(=O)c1ccc(S(=O)(=O)N2CCC[C@@H](C(=O)N3CCC(F)(F)CC3)C2)cc1 [Compound 20, (R)-4-((3-(4,4-Difluoropiperidine-1-carbonyl)piperidin-1-yl)sulfonyl)-N,N-dimethylbenzenesulfonamide]
NAD+/NADH ratio (IC50, nM) Glucose medium (OXPHOS Complex I): 34 ± 15 nM

SMILES: O=C([C@@H]1CCCN(S(=O)(=O)c2ccc(S(=O)(=O)N3CC[C@@H](O)C3)cc2)C1)N1CCC(F)(F)CC1 [Compound 21, (4,4-Difluoropiperidin-1-yl)((R)-1-((4-(((R)-3-hydroxypyrrolidin-1-yl)sulfonyl)phenyl)sulfonyl)piperidin-3-yl)methanone]
NAD+/NADH ratio (IC50, nM) Glucose medium (OXPHOS Complex I): 67.5 ± 18.8 nM

SMILES: CC(C)S(=O)(=O)c1ccc(S(=O)(=O)N2CCC[C@@H](C(=O)N3CCC(F)(F)CC3)C2)cc1 [Compound 23, (R)-(4,4-Difluoropiperidin-1-yl)(1-((4-(isopropylsulfonyl)phenyl)sulfonyl)piperidin-3-yl)methanone]
IC50 (MIA PaCa-2 cells [3]; [6]): ~10 nM | IC50 (BxPC-3 cells): < 100 nM | NAD+/NADH ratio (IC50, nM) Glucose medium (OXPHOS Complex I): 3.6 nM and 3.6 ± 3.2 nM | AUC(0-inf) ([5]; IV 2 mg/kg): 657.0 nM:h | AUC(0-tldc) ([5]; IV 2 mg/kg): 650.0 nM:h | AUC(0-inf) ([5]; PO 10 mg/kg): 417.1 nM:h | AUC(0-tldc) ([5]; PO 10 mg/kg): 368.1 nM:h | tolerability (Pan02 cells; Pan02 model, once daily for 28 days, 20 7.5 mg/kg i.p., 21 15 mg/kg i.p., 27 2.5 mg/kg i.p., 23 10 mg/kg p.o.): well tolerated | tumor growth inhibition (Pan02 cells; 10 mg/kg p.o. once daily for 28 days, 10 mg/kg): significant tumor growth inhibition; also recorded: significant tumor growth delay

IC50 (MIA PaCa-2 cells [3]; [6]): ~10 nM | IC50 (BxPC-3 cells): < 100 nM
SMILES: CCC(CC)S(=O)(=O)c1ccc(S(=O)(=O)N2CCC[C@@H](C(=O)N3CCC(F)(F)CC3)C2)cc1 [Compound 25, (R)-(4,4-Difluoropiperidin-1-yl)(1-((4-(pentan-3-ylsulfonyl)phenyl)sulfonyl)piperidin-3-yl)methanone]

SMILES: O=C([C@@H]1CCCN(S(=O)(=O)c2ccc(S(=O)(=O)C3CCC3)cc2)C1)N1CCC(F)(F)CC1 [Compound 27, (R)-(1-((4-(Cyclobutylsulfonyl)phenyl)sulfonyl)piperidin-3-yl)(4,4-difluoropiperidin-1-yl)methanone]
IC50 (MIA PaCa-2 cells [3]; [6]): ~10 nM | IC50 (BxPC-3 cells): < 100 nM | NAD+/NADH ratio (IC50, nM) Glucose medium (OXPHOS Complex I): 3.2 ± 1.3 nM | tumor growth inhibition (Pan02 cells; 2.5 mg/kg i.p. once daily for 28 days): significant tumor growth inhibition

SMILES: CP(C)(=O)c1ccc(S(=O)(=O)N2CCC[C@@H](C(=O)N3CCC(F)(F)CC3)C2)cc1 [Compound 30, (R)-(4,4-Difluoropiperidin-1-yl)(1-((4-(dimethylphosphoryl)phenyl)sulfonyl)piperidin-3-yl)methanone]
activity (cytotoxicity in pancreatic cancer cells) (MIA PaCa-2 cells [3]): complete loss of activity

SMILES: CCP(=O)(CC)c1ccc(S(=O)(=O)N2CCC[C@@H](C(=O)N3CCC(F)(F)CC3)C2)cc1 [Compound 31, (R)-(1-((4-(diethylphosphoryl)phenyl)sulfonyl)piperidin-3-yl)(4,4-difluoropiperidin-1-yl)methanone]
activity (cytotoxicity in pancreatic cancer cells) (MIA PaCa-2 cells [3]): complete loss of activity
